Measured values as given in ChEMBL document CHEMBL4699441, “Identification and Preclinical Evaluation of the Bicyclic Pyrimidine γ-Secretase Modulator BMS-932481” (ACS Med Chem Lett, 2019).
Converted amounts (≈) assume the structure as drawn. The source made the active and inactive calls. The rule behind the calls is not given here.

Assays:
[1] = Half life in Beagle dog at 1 mg/kg, iv measured up to 24 hrs by LC-MS/MS analysis; assay type: ADME, organism-based, Canis lupus familiaris; details: in vivo
How it was run: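 Male Beagle dogs and male cynomolgus monkeys, 1 mg/kg by 5 min iv infusion in 9:1 PEG:EtOH, n=3.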

[2] = Toxicity in rat assessed as reduction in food consumption at 100 mg/kg, po administered for 2 week; assay type: organism-based; details: in vivo, 336 h, time 2 weeks
[3] = AUC in Beagle dog at 300 mg/kg, po measured up to 24 hrs by LC-MS/MS analysis; assay type: ADME, organism-based, Canis lupus familiaris; parameters: route oral, dose 300 mg/kg, time >=24; details: in vivo
How it was run: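 Dogs given an acute single oral dose of 300 mg/kg; plasma Cmax and AUC measured alongside bilirubin and other clinical pathology assessments.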

[4] = target: T1, Gamma-secretase (Homo sapiens) (UniProt Q96BI3+Q9NZ42+Q8WW43+P49768+Q92542+P49810); experiment: Modulation of gamma-secretase in human H4 cells overexpressing APP incubated assessed as increase in amyloid beta (1 to 38) secretion for 24 hrs by MALDI-TOF mass spectrometric analysis; assay type: cell-based; details: filed as modulator
How it was run: (§1)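 H4-APPsw cells treated with compound; secreted Aβ species quantified by mass spectrometry; total Aβ1-x checked by ELISA up to 10 μM.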

[5] = Volume of steady state distribution in Sprague-Dawley rat at 2 mg/kg, iv measured up to 24 hrs by LC-MS/MS analysis; assay type: ADME, organism-based; details: in vivo
How it was run: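 Sprague–Dawley rats; 2 mg/kg given as 5 min iv infusion in 9:1 PEG:EtOH; n = 5; volume of distribution at steady state.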

[6] = Toxicity in Beagle dog assessed as changes in bilirubin level at 300 mg/kg, po; assay type: organism-based, Canis lupus familiaris; details: in vivo
How it was run: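 Dogs given a single acute oral dose of 300 mg/kg; bilirubin and other clinical pathology assessed; Cmax and AUC measured.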

[7] = system: H4; experiment: Inhibition of amyloid beta (1 to 40) secretion in human H4 cells overexpressing APP incubated for 24 hrs by MALDI-TOF mass spectrometric analysis; assay type: functional, cell-based
[8] = target: T2, Cytochrome P450 1A2 (Homo sapiens, UniProt P05177); experiment: Inhibition of CYP1A2 in human liver microsomes; assay type: ADME
T2 sequence (P05177 whole entry): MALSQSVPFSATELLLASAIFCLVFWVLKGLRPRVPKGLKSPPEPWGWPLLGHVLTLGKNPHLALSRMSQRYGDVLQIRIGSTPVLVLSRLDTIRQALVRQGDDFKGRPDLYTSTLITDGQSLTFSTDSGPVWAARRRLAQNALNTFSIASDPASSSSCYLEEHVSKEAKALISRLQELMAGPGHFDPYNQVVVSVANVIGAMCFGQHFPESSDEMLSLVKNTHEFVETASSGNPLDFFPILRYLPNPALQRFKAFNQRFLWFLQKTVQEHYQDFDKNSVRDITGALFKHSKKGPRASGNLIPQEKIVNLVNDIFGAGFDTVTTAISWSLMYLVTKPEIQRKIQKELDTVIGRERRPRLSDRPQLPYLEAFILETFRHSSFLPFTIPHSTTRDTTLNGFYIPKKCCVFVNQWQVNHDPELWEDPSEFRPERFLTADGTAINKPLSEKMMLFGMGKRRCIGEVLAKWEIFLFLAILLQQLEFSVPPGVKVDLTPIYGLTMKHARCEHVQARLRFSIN

[9] = target: Cytochrome P450 3A4 (Homo sapiens, UniProt P08684); experiment: Time dependent inhibition of CYP3A4 in human liver microsomes assessed as inactivation constant; assay type: ADME
[10] = Inhibition of amyloid beta (x to 42) secretion in human H4 cells overexpressing APP incubated for overnight by HTRF analysis; assay type: functional, cell-based
[11] = AUC (0 to 24 hrs) in Harlan Sprague-Dawley rat incubated for 24 hrs by LC-MS/MS analysis; assay type: ADME; parameters: time 24 hrs; details: in vivo
[12] = Fraction unbound in cynomolgus monkey plasma measured after 24 hrs by LC-MS/MS analysis; assay type: ADME, cell-free, Macaca fascicularis
[13] = Half life in Sprague-Dawley rat at 2 mg/kg, iv measured up to 24 hrs by LC-MS/MS analysis; assay type: ADME, organism-based; details: in vivo
How it was run: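 Sprague-Dawley rats, 2 mg/kg by 5 min iv infusion in 9:1 PEG:EtOH, n=5.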

[14] = target: T3, Cytochrome P450 2C8 (Homo sapiens, UniProt P10632); experiment: Inhibition of CYP2C8 in human liver microsomes; assay type: ADME
T3 sequence (P10632 whole entry): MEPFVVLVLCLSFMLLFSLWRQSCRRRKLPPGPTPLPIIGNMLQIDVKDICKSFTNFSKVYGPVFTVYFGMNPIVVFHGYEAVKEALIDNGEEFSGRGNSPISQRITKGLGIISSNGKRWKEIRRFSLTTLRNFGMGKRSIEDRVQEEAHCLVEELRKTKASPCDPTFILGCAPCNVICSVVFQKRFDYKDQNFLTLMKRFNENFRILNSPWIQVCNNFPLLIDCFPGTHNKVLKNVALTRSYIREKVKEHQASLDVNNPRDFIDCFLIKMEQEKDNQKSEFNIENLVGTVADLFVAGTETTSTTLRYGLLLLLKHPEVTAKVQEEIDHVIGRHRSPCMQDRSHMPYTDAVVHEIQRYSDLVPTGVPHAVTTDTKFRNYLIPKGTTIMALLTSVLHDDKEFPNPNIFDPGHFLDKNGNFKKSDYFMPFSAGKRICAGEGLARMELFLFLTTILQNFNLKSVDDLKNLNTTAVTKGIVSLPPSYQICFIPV

[15] = Metabolic stability in cynomolgus monkey assessed as half life incubated for 24 hrs by LC-MS/MS analysis; assay type: ADME, Macaca fascicularis
[16] = target: Cytochrome P450 2C19 (Homo sapiens, UniProt P33261); experiment: Inhibition of CYP2C19 in human liver microsomes; assay type: ADME
[17] = Inhibition of amyloid beta (1 to 40) secretion in human H4 cells overexpressing APP incubated for overnight by HTRF analysis; assay type: functional, cell-based
[18] = target: T1, Gamma-secretase (Homo sapiens); experiment: Modulation of gamma-secretase in human H4 cells overexpressing APP incubated assessed as increase in amyloid beta (1 to 37) secretion for 24 hrs by MALDI-TOF mass spectrometric analysis; assay type: cell-based; details: filed as modulator; how it was run: as §1
[19] = target: Cytochrome P450 2C9 (Homo sapiens, UniProt P11712); experiment: Inhibition of CYP2C9 in human liver microsomes; assay type: ADME
[20] = Dissociation constant, pKa of compound; assay type: physicochemical
[21] = Plasma exposure (AUC) in rat at 3 mg/kg measured after 24 hrs
[22] = Fraction unbound in Beagle dog plasma measured after 24 hrs by LC-MS/MS analysis; assay type: ADME, cell-free, Canis lupus familiaris
[23] = Fraction unbound in mouse plasma measured after 24 hrs by LC-MS/MS analysis; assay type: ADME, cell-free
[24] = Induction of CYP3A4 mRNA expression in human hepatocytes at 1 uM relative to control; assay type: ADME, cell-based, Hepatocyte
[25] = Aqueous solubility of the compound at pH 6.5; assay type: physicochemical; details: buffer
[26] = Oral bioavailability in Sprague-Dawley rat at 2 mg/kg dosed as nano suspension measured up to 24 hrs by LC-MS/MS analysis; assay type: ADME, organism-based; details: in vivo
How it was run: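 Oral dosing as a nanosuspension in Sprague–Dawley rat, male Beagle dog and male cynomolgus monkey; dogs pretreated with pentagastrin.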

[27] = Toxicity in Beagle dog assessed as NOAEL administered for 1 month; parameters: species or system Canis lupus familiaris; details: in vivo, 730 h, time 1 months
[28] = Octanol/water partition coefficient, logD of the compound at pH 7.4 by shake flask method; assay type: physicochemical

Sequence of Cytochrome P450 2C19 (P33261 whole entry): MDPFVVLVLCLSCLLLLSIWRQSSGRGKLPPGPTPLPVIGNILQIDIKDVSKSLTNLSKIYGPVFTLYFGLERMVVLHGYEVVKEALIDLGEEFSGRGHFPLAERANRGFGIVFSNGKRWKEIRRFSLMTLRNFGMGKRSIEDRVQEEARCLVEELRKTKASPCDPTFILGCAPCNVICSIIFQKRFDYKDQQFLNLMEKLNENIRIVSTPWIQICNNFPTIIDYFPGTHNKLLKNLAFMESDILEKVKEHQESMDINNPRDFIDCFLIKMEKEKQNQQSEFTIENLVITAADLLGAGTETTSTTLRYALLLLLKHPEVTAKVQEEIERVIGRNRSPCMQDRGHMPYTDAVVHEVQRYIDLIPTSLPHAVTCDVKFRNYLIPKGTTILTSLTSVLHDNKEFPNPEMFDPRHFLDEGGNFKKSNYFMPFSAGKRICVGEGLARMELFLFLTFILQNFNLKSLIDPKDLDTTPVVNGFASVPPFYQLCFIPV
Sequence of Cytochrome P450 2C9 (P11712 whole entry): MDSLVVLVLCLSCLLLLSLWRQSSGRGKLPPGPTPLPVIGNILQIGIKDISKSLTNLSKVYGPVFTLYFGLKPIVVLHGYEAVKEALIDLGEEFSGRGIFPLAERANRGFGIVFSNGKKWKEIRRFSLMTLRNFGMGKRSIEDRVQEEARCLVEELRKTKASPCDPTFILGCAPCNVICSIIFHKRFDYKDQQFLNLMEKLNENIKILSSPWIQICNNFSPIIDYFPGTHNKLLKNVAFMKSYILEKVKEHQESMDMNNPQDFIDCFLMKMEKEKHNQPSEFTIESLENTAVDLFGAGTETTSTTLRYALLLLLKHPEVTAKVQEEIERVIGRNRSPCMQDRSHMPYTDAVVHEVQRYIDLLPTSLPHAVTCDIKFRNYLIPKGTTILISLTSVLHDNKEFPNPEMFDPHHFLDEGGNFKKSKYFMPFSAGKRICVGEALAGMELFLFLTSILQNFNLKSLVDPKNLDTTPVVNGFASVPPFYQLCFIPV
Sequence of Cytochrome P450 3A4 (P08684 whole entry): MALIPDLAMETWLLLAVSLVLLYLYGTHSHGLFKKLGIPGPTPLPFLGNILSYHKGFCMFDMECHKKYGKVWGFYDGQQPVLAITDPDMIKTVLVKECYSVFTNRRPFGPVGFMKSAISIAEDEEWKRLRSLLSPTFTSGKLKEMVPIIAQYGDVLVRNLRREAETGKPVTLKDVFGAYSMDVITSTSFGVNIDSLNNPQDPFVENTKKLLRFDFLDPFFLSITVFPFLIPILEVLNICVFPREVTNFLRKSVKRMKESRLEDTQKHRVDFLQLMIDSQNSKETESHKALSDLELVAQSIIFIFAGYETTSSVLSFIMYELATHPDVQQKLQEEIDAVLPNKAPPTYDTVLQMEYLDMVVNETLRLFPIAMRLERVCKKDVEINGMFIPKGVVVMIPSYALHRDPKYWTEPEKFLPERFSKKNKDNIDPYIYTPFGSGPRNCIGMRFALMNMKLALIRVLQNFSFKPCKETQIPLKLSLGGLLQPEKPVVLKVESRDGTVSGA

For CNc1nc(Nc2ccc(-n3cnc(C)n3)c(OC)c2)nc2c1CC[C@H]2c1ccc(F)cc1, which t1/2 [1] is on record?
The t1/2 was 8.7 h.

And the Activity [2]?
The Activity was “Non-Toxic”.

What about the AUC [3] of the same molecule?
The AUC was 180 µM·h.

What about the inhibition [4] of the same molecule?
Its inhibition is “Active”.

And the Vdss [5]?
The Vdss was 2.3 L/kg.

What about the Activity [6] of the same molecule?
The Activity was “Non-Toxic”.

And the inhibition [7]?
The inhibition was “Active”.

What about the IC50 [8] of the same molecule?
Its IC50 is > 40 µM.

And the Kinact [9]?
Its Kinact is 0.47 min⁻¹.

What about the IC50 [10] of the same molecule?
Its IC50 is 0.0055 µM.

What about the AUC(0-t) at 24 h [11] of the same molecule?
The AUC(0-t) at 24 h was 4 µM·h.

What about the Fu [12] of the same molecule?
Its Fu is 1.3%.

And the t1/2 [13]?
Its t1/2 is 2.7 h.

What about the IC50 [14] of the same molecule?
The IC50 was 4.5 µM.

What about the t1/2 [15] of the same molecule?
The t1/2 was 0.183 h.

And the IC50 [16]?
Its IC50 is 8.3 µM.

And the IC50 [17]?
The IC50 was 0.025 µM.

And the inhibition [18]?
The inhibition was “Active”.

And the IC50 [19]?
Its IC50 is 7.4 µM.

And the pKa [20]?
The pKa was 2.

What about the AUC at 24 h [21] of the same molecule?
The AUC at 24 h was 9.7 µM·h.

And the Fu [22]?
The Fu was 0.8%.

And the Fu [23]?
The Fu was 0.7%.

And the Activity [24]?
Its Activity is 16%.

And the solubility [25]?
The solubility was 0.1 µg/mL (≈ 0.224 µM).

What about the F [26] of the same molecule?
Its F is 98%.

What about the NOAEL [27] of the same molecule?
The NOAEL was 150 mg/kg.

What about the logD [28] of the same molecule?
The logD was 4.34.
